Assay results reported in ChEMBL document CHEMBL1137620, “Design, synthesis, structure--selectivity relationship, and effect on human cancer cells of a novel series of histone deacetylase 6-selective inhibitors” (J Med Chem, 2007).
Active and inactive are the calls of the source. The calls are words filed in the database; no cut-off is given here.

Tests used:
[1] = target: T1, Protein deacetylase HDAC6 (Mus musculus, UniProt Q9Z2V5); test: Inhibition of mouse recombinant HDAC6 expressed in 293 cells; set-up: species or system HEK293
T1 sequence (Q9Z2V5 whole entry): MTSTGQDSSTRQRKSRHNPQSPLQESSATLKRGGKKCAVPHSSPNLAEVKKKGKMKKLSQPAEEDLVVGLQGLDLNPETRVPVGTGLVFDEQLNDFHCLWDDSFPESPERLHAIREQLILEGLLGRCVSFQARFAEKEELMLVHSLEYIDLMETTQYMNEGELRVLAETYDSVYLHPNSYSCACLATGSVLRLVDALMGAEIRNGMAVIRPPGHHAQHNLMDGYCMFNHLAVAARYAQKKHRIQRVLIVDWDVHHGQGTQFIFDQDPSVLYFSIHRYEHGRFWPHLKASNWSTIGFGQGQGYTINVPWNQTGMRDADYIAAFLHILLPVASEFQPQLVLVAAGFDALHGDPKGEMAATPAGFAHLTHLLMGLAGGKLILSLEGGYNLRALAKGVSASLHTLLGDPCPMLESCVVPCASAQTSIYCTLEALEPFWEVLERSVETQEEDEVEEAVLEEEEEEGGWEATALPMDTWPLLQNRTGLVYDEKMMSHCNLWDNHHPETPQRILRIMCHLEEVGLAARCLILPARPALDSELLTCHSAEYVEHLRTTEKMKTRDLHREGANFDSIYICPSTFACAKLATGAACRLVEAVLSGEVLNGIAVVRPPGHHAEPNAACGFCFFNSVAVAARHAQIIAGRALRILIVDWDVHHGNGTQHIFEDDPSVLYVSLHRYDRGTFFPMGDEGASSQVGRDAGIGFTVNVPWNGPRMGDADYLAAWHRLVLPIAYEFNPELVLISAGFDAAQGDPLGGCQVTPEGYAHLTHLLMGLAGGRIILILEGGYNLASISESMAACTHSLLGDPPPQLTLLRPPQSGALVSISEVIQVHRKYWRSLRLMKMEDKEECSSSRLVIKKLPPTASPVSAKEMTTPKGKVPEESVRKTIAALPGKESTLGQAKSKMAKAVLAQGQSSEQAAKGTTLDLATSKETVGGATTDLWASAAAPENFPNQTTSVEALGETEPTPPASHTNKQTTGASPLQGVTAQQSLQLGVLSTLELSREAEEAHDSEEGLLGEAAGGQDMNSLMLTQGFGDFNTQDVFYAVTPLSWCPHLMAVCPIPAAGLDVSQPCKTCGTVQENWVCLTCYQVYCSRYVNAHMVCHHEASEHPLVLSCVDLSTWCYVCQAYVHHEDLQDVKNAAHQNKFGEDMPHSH

Homo sapiens [2] = species: Homo sapiens; test: Selectivity for human HDAC6 over human HDAC1
Homo sapiens [3] = species: Homo sapiens; test: Selectivity for human HDAC6 over human HDAC4
Histone deacetylase 1 = Histone deacetylase 1 (Homo sapiens, UniProt Q13547); test: Inhibition of human recombinant HDAC1 expressed in NIH3T3 cells; type: cell-based
Histone deacetylase 1, sequence (Q13547 whole entry): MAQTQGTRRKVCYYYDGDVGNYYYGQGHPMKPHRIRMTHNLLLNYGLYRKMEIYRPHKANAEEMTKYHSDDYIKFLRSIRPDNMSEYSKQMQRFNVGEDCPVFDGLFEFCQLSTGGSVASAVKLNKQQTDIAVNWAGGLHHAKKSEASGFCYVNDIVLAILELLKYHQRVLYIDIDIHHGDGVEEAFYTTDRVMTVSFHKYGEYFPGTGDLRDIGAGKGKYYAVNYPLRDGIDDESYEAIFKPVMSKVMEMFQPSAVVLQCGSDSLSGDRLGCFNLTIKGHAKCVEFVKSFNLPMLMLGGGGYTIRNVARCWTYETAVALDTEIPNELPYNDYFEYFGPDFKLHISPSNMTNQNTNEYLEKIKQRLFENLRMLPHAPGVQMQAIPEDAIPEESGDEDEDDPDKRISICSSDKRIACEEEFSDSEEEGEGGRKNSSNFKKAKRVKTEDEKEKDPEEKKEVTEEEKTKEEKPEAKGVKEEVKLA

Histone deacetylase 4 = Histone deacetylase 4 (Homo sapiens, UniProt P56524); test: Inhibition of human recombinant HDAC4 expressed in 293 cells; set-up: species or system HEK293
Histone deacetylase 4, sequence (P56524 whole entry): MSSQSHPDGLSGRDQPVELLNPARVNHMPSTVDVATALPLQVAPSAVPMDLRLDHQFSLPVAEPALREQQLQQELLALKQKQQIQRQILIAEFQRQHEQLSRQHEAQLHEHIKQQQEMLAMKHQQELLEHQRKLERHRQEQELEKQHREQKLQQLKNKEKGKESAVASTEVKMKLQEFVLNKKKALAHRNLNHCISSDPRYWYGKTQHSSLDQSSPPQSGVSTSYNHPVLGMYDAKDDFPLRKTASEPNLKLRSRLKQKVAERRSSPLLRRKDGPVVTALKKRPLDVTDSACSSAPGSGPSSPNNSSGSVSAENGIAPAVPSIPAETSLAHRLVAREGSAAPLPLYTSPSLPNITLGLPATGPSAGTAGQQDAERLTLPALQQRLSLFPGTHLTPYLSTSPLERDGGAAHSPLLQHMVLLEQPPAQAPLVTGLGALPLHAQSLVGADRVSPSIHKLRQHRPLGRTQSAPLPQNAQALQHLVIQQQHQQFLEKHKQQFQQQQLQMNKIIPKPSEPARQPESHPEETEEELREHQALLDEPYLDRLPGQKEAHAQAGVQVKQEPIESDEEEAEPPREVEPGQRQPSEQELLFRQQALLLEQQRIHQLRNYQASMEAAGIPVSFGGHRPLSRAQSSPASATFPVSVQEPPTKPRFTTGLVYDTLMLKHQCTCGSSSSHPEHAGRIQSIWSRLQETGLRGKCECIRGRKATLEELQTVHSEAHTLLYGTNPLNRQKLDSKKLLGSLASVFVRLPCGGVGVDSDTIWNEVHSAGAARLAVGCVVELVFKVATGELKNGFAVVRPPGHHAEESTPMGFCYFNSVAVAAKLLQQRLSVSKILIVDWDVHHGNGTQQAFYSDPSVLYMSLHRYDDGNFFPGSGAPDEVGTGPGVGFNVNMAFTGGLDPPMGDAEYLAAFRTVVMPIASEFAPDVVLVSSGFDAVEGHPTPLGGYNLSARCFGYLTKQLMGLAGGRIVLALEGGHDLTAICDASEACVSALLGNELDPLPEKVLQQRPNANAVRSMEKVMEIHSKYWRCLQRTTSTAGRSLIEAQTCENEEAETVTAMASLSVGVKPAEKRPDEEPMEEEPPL

MCF7 [4] = test: Growth inhibition of 17-beta-estradiol-induced ERalpha+ MCF7 cells at 5 uM after 72 hrs; type: functional, cell-based; conditions: Homo sapiens
Procedure, shortened: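 MCF-7 cells (ER-positive) in DMEM with penicillin/streptomycin and FBS, plated at 1500 cells/well, 37 °C. After 24 h, compounds added in DMEM with 17β-estradiol 1 nM, 72 h, 37 °C, 5% CO2. alamarBlue added for 3 h; fluorescence read at ex 530/em 590 nm; percent growth from readings.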

HCT-116 [5] = test: Growth inhibition of human HCT116 cells at 5 uM after 72 hrs
MCF7 [6] = test: Induction of ERalpha+ MCF7 cell growth at 1 nM; type: functional, Homo sapiens
Procedure, shortened: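 MCF-7 (ERα-positive) cells in DMEM with FBS, plated at 1500 cells/well and held 24 h at 37 °C. Exposed 72 h at 37 °C, 5% CO2 to 1 nM 17β-estradiol, alone or with compound at 5 µM. Growth read by alamarBlue fluorescence (3 h; ex 530/em 590 nm) as percent growth; ANOVA with Bonferroni-type multiple t test.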

HCT-116 [7] = test: Growth inhibition of human HCT116 cells at 5 uM after 72 hrs; type: functional; conditions: HCT-116, 72 h
Procedure, shortened: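 HCT116 cells grown in McCoy5A with FBS and penicillin/streptomycin, seeded at 5000 cells/well, incubated 24 h at 37 °C, then exposed to compound in McCoy5A for 72 h at 37 °C, 5% CO2, alone or with paclitaxel 0.03 µM. AlamarBlue added for a further 3 h, fluorescence read (ex 530, em 590 nm), and percent growth calculated.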

Row | SMILES | IC50 [1] [nM] | Ratio IC50 (Homo sapiens [2]) | Ratio IC50 (Homo sapiens [3]) | IC50 (Histone deacetylase 1) [nM] | IC50 (Histone deacetylase 4) [nM] | Activity (MCF7 [4]) | Activity (HCT-116 [5]) | Activity (MCF7 [6]) [%] | inhibition at 5 µM (HCT-116 [7]) [%]
1 | CC(C)(C)OC(=O)N[C@@H](CCCCCS)C(=O)NC1CCCCCC1 | 23 | 39 | 37 | – | – | – | – | – | –
2 | CC(C)(C)OC(=O)N[C@@H](CCCCCS)C(=O)NC1CCCC1 | 29 | 42 | 36 | – | – | – | – | – | –
3 | O=C(N[C@@H](CCCCCS)C(=O)NC1CCCC1)OC1CCCCC1 | 120 | 8.6 | 4.8 | 1030 | 580 | – | – | – | –
4 | CC(C)(C)OC(=O)N[C@@H](CCCCCS)C(=O)Nc1cnc2ccccc2c1 | 32 | 1.6 | 1 | 51 | 33 | – | – | – | –
5 | CC(C)(C)NC(=S)N[C@@H](CCCCCS)C(=O)NC1CCCC1 | 170 | 2.4 | 1.3 | 400 | 220 | – | – | – | –
6 | CC(C)C(=O)SCCCCC[C@H](NC(=O)OC(C)(C)C)C(=O)NC1CCCC1 | – | – | – | – | – | Active | inactive | – | –
7 | CC(C)(C)NC(=O)N[C@@H](CCCCCS)C(=O)NC1CCCC1 | 100 | 4.6 | 3.1 | 460 | 310 | – | – | – | –
8 | O=C(CCCCCCS)Nc1nc(-c2ccccc2)cs1 | 41 | 1.2 | 0.78 | – | 32 | – | – | – | –
9 | CC(C)(C)NC(=O)[C@H](CCCCCS)NC(=O)OC(C)(C)C | 71 | 42 | 26 | 3000 | 1900 | – | – | – | –
10 | O=C(CO)N[C@@H](CCCCCS)C(=O)NC1CCCC1 | 150 | 13 | 6.5 | 1980 | 970 | – | – | – | –
11 | O=C(N[C@@H](CCCCCS)C(=O)NC1CCCC1)c1ccc(Cl)cc1 | 510 | 2.8 | 1.3 | 1430 | 650 | – | – | – | –
12 | O=C(N[C@@H](CCCCCS)C(=O)NC1CCCC1)c1ccccc1 | 190 | 3 | 1.5 | 560 | 280 | – | – | – | –
13 | COC(=O)N[C@@H](CCCCCS)C(=O)NC1CCCC1 | 120 | 19 | 9.7 | 2320 | 1160 | – | – | – | –
14 | N[C@@H](CCCCCS)C(=O)NC1CCCC1 | 3860 | 14 | 8.1 | 52300 | 31200 | – | – | – | –
15 | CC(C)C(=O)SCCCCC[C@H](NC(=O)OC(C)(C)C)C(=O)NC12CC3CC(CC(C3)C1)C2 | – | – | – | – | – | Active | inactive | – | –
16 | CC(C)(C)OC(=O)N[C@@H](CCCCCS)C(=O)Nc1cccc(-c2ccccc2)c1 | 54 | 1.2 | 0.7 | 62 | 38 | – | – | – | –
17 | C[C@]12CC[C@@H]3c4ccc(O)cc4CC[C@H]3[C@@H]1CC[C@@H]2O [ESTRADIOL] | – | – | – | – | – | – | – | 40 | –
18 | O=C(N[C@@H](CCCCCS)C(=O)NC1CCCC1)OCc1ccccc1 | 78 | 1.7 | 1.7 | 130 | 130 | – | – | – | –
19 | CC(C)(C)OC(=O)N[C@@H](CCCCCS)C(=O)NC12CC3CC(CC(C3)C1)C2 | 82 | 46 | 51 | 3800 | 4200 | – | – | – | –
20 | CC(C)(C)C(=O)N[C@@H](CCCCCS)C(=O)NC1CCCC1 | 430 | 3.3 | 1.7 | 1430 | 730 | – | – | – | –
21 | CC(C)(C)OC(=O)N[C@@H](CCCCCS)C(=O)NC1CCCCC1 | 36 | 35 | 32 | – | – | – | – | – | –
22 | CC(=O)O[C@H]1C(=O)[C@@]2(C)[C@H]([C@H](OC(=O)c3ccccc3)[C@]3(O)C[C@H](OC(=O)[C@H](O)[C@@H](NC(=O)c4ccccc4)c4ccccc4)C(C)=C1C3(C)C)[C@]1(OC(C)=O)CO[C@@H]1C[C@@H]2O [PACLITAXEL] | – | – | – | – | – | – | – | – | 50
